Results taken from ChEMBL document CHEMBL2384909, “Development of Novel Alkene Oxindole Derivatives As Orally Efficacious AMP-Activated Protein Kinase Activators” (ACS Med Chem Lett, 2013).

How the values were obtained:
[1] = biological target: T1, 5'-AMP-activated protein kinase catalytic subunit alpha-1 (Homo sapiens, UniProt Q13131); assay: Activation of recombinant AMPK alpha1 (1 to 394) (unknown origin) at 20 ug/mL after 2 hrs by scintillation proximity assay relative to PT1
Target sequence in this assay (Q13131 whole entry, looked up): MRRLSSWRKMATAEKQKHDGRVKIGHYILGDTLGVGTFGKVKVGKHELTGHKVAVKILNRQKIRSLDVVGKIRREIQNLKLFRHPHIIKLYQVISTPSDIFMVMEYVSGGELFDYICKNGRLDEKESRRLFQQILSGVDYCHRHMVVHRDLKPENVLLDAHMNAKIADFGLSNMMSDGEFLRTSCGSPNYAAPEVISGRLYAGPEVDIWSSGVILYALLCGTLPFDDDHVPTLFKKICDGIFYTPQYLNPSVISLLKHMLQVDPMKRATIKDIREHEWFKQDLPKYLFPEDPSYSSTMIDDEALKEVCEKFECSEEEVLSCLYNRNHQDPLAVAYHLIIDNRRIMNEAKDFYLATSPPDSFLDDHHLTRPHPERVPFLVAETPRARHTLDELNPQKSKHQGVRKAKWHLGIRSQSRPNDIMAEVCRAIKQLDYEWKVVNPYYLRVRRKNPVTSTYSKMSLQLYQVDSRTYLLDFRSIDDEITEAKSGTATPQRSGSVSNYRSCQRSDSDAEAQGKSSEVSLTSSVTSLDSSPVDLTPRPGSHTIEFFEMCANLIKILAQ

[2] = biological target: AMPK alpha2/beta1/gamma1 (Homo sapiens) (UniProt P54646+P54619+Q9Y478); assay: Activation of recombinant AMPK alpha2beta1gamma1 (unknown origin) at 20 ug/mL after 2 hrs by scintillation proximity assay relative to AMP; assay type: protein-complex assay
AMPK alpha2/beta1/gamma1 = AMPK alpha2/beta1/gamma1 (Homo sapiens, UniProt P54619+P54646+Q9Y478); assay: Activation of recombinant AMPK alpha2beta1gamma1 (unknown origin) after 2 hrs by scintillation proximity assay; assay type: protein-complex assay
How it was run: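 Activation of bacterially expressed AMPK α2β1γ1 was measured by scintillation proximity assay. Efficacy is expressed relative to AMP.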

[3] = biological target: 5'-AMP-activated protein kinase catalytic subunit alpha-2 (Homo sapiens, UniProt P54646); assay: Activation of human AMPK alpha2 (1 to 398) expressed in African green monkey COS7 cells; assay type: cell-based, COS-7
[4] = biological target: T1, 5'-AMP-activated protein kinase catalytic subunit alpha-1; assay: Activation of recombinant AMPK alpha1 (1 to 394) (unknown origin) after 2 hrs by scintillation proximity assay
Target sequence in this assay (Q13131 whole entry): as the sequence (Q13131 whole entry, looked up) above

[5] = biological target: T1, 5'-AMP-activated protein kinase catalytic subunit alpha-1; assay: Activation of human AMPK alpha1 (1 to 394) expressed in African green monkey COS7 cells; assay type: cell-based, COS-7
Target sequence in this assay (Q13131 whole entry): as the sequence (Q13131 whole entry, looked up) above

[6] = Activation of AMPK in rat primary hepatocytes assessed as inhibition of fatty acid biosynthesis by 14C-acetate incorporation assay; assay type: cell-based; conditions: Hepatocyte
[7] = Activation of partially purified rat liver AMPK assessed as 33P-phosphorylation of SAMS peptide
Mus musculus = assay: Antidiabetic activity in diet-induced obese C57BL/6J mouse assessed as reduction in plasma triglyceride at 150 mg/kg, po qd for 4 weeks (reference value: 0.62 +/- 0.02 mM); assay type: functional
L6 [8] = assay: Induction of AMPK-mediated ACC phosphorylation in rat L6 cells by Western blotting analysis; assay type: cell-based
L6 [9] = assay: Induction of AMPK phosphorylation in rat L6 cells by Western blotting analysis; assay type: cell-based

AMPK alpha2/beta1/gamma1 (Homo sapiens), sequence (P54619 whole entry partner): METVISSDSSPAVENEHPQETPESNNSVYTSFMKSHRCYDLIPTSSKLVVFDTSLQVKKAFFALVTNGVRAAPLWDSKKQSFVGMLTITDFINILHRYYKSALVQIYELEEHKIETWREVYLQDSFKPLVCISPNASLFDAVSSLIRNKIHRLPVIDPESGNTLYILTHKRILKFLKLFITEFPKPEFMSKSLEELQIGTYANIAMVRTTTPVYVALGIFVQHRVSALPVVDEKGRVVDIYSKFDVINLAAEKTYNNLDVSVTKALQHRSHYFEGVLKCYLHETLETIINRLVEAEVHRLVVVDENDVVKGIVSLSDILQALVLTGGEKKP
AMPK alpha2/beta1/gamma1 (Homo sapiens), sequence (P54646 whole entry): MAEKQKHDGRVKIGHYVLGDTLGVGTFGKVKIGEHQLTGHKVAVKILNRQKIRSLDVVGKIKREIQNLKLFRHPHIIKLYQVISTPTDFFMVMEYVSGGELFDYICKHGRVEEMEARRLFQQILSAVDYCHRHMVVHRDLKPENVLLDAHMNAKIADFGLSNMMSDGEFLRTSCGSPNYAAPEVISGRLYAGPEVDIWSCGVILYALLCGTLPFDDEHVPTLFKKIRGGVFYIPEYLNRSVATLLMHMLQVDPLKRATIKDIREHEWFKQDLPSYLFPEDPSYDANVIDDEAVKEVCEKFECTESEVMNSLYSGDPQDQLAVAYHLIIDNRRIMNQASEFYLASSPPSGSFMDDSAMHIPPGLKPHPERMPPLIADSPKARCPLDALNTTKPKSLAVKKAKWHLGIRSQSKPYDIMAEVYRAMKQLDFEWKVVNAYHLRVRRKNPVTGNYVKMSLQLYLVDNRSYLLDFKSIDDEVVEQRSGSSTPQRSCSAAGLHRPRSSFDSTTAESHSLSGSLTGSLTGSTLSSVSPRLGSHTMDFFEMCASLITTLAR
AMPK alpha2/beta1/gamma1 (Homo sapiens), sequence (Q9Y478 2-270 partner limits assumed): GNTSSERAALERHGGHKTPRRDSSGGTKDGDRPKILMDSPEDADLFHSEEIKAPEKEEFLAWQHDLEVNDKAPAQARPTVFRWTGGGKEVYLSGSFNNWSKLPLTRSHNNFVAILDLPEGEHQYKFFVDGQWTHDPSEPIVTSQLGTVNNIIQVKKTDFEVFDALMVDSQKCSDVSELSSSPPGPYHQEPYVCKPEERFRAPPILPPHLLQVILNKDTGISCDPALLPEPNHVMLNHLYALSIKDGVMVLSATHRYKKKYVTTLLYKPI
AMPK alpha2/beta1/gamma1, sequence (P54646 whole entry): as the sequence (P54646 whole entry) above
AMPK alpha2/beta1/gamma1, sequence (P54619 whole entry): as the sequence (P54619 whole entry partner) above
AMPK alpha2/beta1/gamma1, sequence (Q9Y478 whole entry): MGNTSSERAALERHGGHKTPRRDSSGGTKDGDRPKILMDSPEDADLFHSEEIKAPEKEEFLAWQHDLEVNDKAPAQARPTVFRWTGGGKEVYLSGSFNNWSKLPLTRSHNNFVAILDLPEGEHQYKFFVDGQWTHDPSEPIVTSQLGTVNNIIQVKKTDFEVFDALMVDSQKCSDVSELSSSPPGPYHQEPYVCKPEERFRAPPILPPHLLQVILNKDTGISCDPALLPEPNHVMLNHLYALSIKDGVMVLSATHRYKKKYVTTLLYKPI
5'-AMP-activated protein kinase catalytic subunit alpha-2, sequence (P54646 whole entry): as the sequence (P54646 whole entry) above

| Activity [1] [%] | Efficacy [2] [%] | EC50 (AMPK alpha2/beta1/gamma1) [µM] | SMILES | other results |
| --- | --- | --- | --- | --- |
| 106 |  |  | Cc1cc(-c2ccc(/C=C3\S/C(=N\c4cccc(C(=O)O)c4)NC3=O)o2)c([N+](=O)[O-])cc1C |  |
|  | 227 | 9.9 | CC(C)/C(=C1\C(=O)N(Cc2cccc(C(=O)O)c2)c2ccccc21)c1ccc(Cl)cc1 |  |
| 176 |  |  | O=C1N/C(=N/c2ccc(Cl)c(C(=O)O)c2)S/C1=C\c1ccc(-c2cccc([N+](=O)[O-])c2)o1 |  |
|  | 40 | 0.3 | Cc1cc(-c2ccc(/C=C3\S/C(=N\c4ccc(Cl)c(C(=O)O)c4)NC3=O)o2)c([N+](=O)[O-])cc1C | EC50 [3]: 12 µM; EC50 [4]: 9.6 µM; EC50 [5]: 9 µM |
|  | 99 | 7.4 | O=C(O)c1cccc(CN2C(=O)/C(=C(\c3ccccc3)c3ccccc3OC(F)(F)F)c3ccccc32)c1 |  |
|  | 70 | 1 | O=C1/C(=C(\c2ccccc2)c2ccc(Cl)cc2)c2ccccc2N1Cc1ccccc1 |  |
| < 50 |  |  | Cc1cc(-c2ccc(/C=C3\S/C(=N\c4ccc(F)cc4)NC3=O)o2)c([N+](=O)[O-])cc1C |  |
|  | < 50 | > 10 | CC(C)/C(=C1\C(=O)N(Cc2cccc(C(=O)O)c2)c2ccccc21)c1ccccc1 |  |
| < 50 |  |  | O=C1N/C(=N/c2ccc(Cl)c(C(=O)O)c2)S/C1=C\c1ccc(-c2ccccc2[N+](=O)[O-])o1 |  |
|  | 97 | 4 | CC(C)c1ccc(/C(=C2/C(=O)N(Cc3cccc(C(=O)O)c3)c3ccccc32)c2ccccc2)cc1 |  |
|  | 151 | 4.5 | CC(C)NC(=O)c1cccc(CN2C(=O)/C(=C(\c3ccccc3)c3ccc(Cl)cc3)c3ccccc32)c1 |  |
| < 50 |  |  | Cc1cc(-c2ccc(/C=C3\SC(=S)N(c4cccc(C(=O)O)c4)C3=O)o2)c([N+](=O)[O-])cc1C |  |
| 55 |  |  | Cc1cc(-c2ccc(/C=C3\S/C(=N\c4ccccc4C(=O)O)NC3=O)o2)c([N+](=O)[O-])cc1C |  |
| < 50 |  |  | O=C1N/C(=N/c2ccc(Cl)c(C(=O)O)c2)S/C1=C\c1ccc(-c2ccccc2Cl)o1 |  |
|  | 101 | 1.8 | O=C(O)c1cccc(CN2C(=O)/C(=C(\c3ccccc3)c3ccccc3Cl)c3ccccc32)c1 |  |
|  |  |  | N#Cc1c(O)c2c(-c3ccc(-c4ccccc4O)cc3)csc2[nH]c1=O | IC50 [6]: 3.2 µM; EC50 [7]: 0.8 µM |
|  |  |  | CN(C)C(=N)NC(=N)N [METFORMIN] | Activity (Mus musculus): 0.5 mM |
|  | 75 | 9.2 | O=C(O)c1ccc(CN2C(=O)/C(=C(\c3ccccc3)c3ccc(Cl)cc3)c3ccccc32)nc1 |  |
| 341 | 152 | 3.2 | O=C(O)c1cccc(CN2C(=O)/C(=C/c3ccc(-c4cccc([N+](=O)[O-])c4)o3)c3ccccc32)c1 | Activity (L6 [8]): Dose-dependent effect; Activity (L6 [9]): Dose-dependent effect; EC50 [4]: 2.1 µM |
|  | 103 | 4.6 | O=C(O)c1cccc(CN2C(=O)/C(=C(/c3ccc(Cl)cc3)C3CCCCC3)c3ccccc32)c1 |  |
|  | 105 | 5.9 | O=C(O)c1cccc(CN2C(=O)/C(=C(\c3ccccc3)c3ccc(F)c(Cl)c3)c3ccccc32)c1 |  |
|  | 96 | 3.2 | O=C(O)c1cccc(CN2C(=O)/C(=C(\c3ccccc3)c3cccnc3)c3ccccc32)c1 |  |
| < 50 |  |  | COC(=O)c1cc(/N=C2/NC(=O)/C(=C/c3ccc(-c4cc(C)c(C)cc4[N+](=O)[O-])o3)S2)ccc1Cl |  |
|  | 122 | 4.8 | O=C(O)c1cccc(CN2C(=O)/C(=C/c3ccc(-c4ccc(F)c(Cl)c4)o3)c3ccccc32)c1 | Activity (L6 [8]): Dose-dependent effect; Activity (L6 [9]): Dose-dependent effect |
